From ChEMBL document CHEMBL1781959, “Synthesis and in vitro antitumor activity of substituted quinazoline and quinoxaline derivatives: search for anticancer agent” (Eur J Med Chem, 2011)

Columns and labels:
Type in all cases: functional
U-251 = experiment: Anticancer activity against human U251 cells assessed as cell growth promotion at 10^-5 M after 48 hrs by SRB assay relative to control
OVCAR-5 = experiment: Anticancer activity against human OVCAR5 cells assessed as cell growth promotion at 10^-5 M after 48 hrs by SRB assay relative to control
OVCAR-3 = experiment: Anticancer activity against human OVCAR3 cells assessed as cell growth promotion at 10^-5 M after 48 hrs by SRB assay relative to control
PC-3 = experiment: Anticancer activity against human PC3 cells assessed as cell growth promotion at 10^-5 M after 48 hrs by SRB assay relative to control
HCC 2998 = experiment: Anticancer activity against human HCC2998 cells assessed as cell growth promotion at 10^-5 M after 48 hrs by SRB assay relative to control
NCI-H23 = experiment: Anticancer activity against human NCI-H23 cells assessed as cell growth promotion at 10^-5 M after 48 hrs by SRB assay relative to control
NCI/ADR-RES = experiment: Anticancer activity against human NCI/ADR-RES cells assessed as cell growth promotion at 10^-5 M after 48 hrs by SRB assay relative to control
SR = experiment: Anticancer activity against human SR cells assessed as cell growth promotion at 10^-5 M after 48 hrs by SRB assay relative to control
SK-OV-3 = experiment: Anticancer activity against human SKOV3 cells assessed as cell growth promotion at 10^-5 M after 48 hrs by SRB assay relative to control
[1] = Anticancer activity against human Hs 578T cells assessed as cell growth promotion at 10^-5 M after 48 hrs by SRB assay relative to control
SK-MEL-5 = experiment: Anticancer activity against human SK-MEL-5 cells assessed as cell growth promotion at 10^-5 M after 48 hrs by SRB assay relative to control
COLO 205 = experiment: Anticancer activity against human COLO205 cells assessed as cell growth promotion at 10^-5 M after 48 hrs by SRB assay relative to control
SK-MEL-28 = experiment: Anticancer activity against human SK-MEL-28 cells assessed as cell growth promotion at 10^-5 M after 48 hrs by SRB assay relative to control
HT-29 = experiment: Anticancer activity against human HT-29 cells assessed as cell growth promotion at 10^-5 M after 48 hrs by SRB assay relative to control
SF-268 = experiment: Anticancer activity against human SF268 cells assessed as cell growth promotion at 10^-5 M after 48 hrs by SRB assay relative to control
EKVX = experiment: Anticancer activity against human EKVX cells assessed as cell growth promotion at 10^-5 M after 48 hrs by SRB assay relative to control
MDA-MB-435 = experiment: Anticancer activity against human MDA-MB-435 cells assessed as cell growth promotion at 10^-5 M after 48 hrs by SRB assay relative to control
HL-60(TB) = experiment: Anticancer activity against human HL-60(TB) cells assessed as cell growth promotion at 10^-5 M after 48 hrs by SRB assay relative to control
Outline: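 NCI-60 single-dose screen: compound at 10^-5 M, 48 h at 37 °C, 5% CO2; cells grown in RPMI 1640 with 5% FBS and 2 mM L-glutamine, pre-incubated 24 h before dosing. Adherent cells fixed with cold TCA; endpoint is sulforhodamine B protein staining. Percent growth of treated cells is reported relative to untreated control.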

MOLT-4 = experiment: Anticancer activity against human MOLT4 cells assessed as cell growth promotion at 10^-5 M after 48 hrs by SRB assay relative to control
UACC-62 = experiment: Anticancer activity against human UACC62 cells assessed as cell growth promotion at 10^-5 M after 48 hrs by SRB assay relative to control
T47D = experiment: Anticancer activity against human T47D cells assessed as cell growth promotion at 10^-5 M after 48 hrs by SRB assay relative to control
LOX IMVI = experiment: Anticancer activity against human LOXIMVI cells assessed as cell growth promotion at 10^-5 M after 48 hrs by SRB assay relative to control
SF-539 = experiment: Anticancer activity against human SF539 cells assessed as cell growth promotion at 10^-5 M after 48 hrs by SRB assay relative to control
[2] = Anticancer activity against human […] cells assessed as cell growth promotion at 10^-5 M after 48 hrs by SRB assay relative to control
A498 = experiment: Anticancer activity against human A498 cells assessed as cell growth promotion at 10^-5 M after 48 hrs by SRB assay relative to control
HCT-15 = experiment: Anticancer activity against human HCT15 cells assessed as cell growth promotion at 10^-5 M after 48 hrs by SRB assay relative to control
KM12 = experiment: Anticancer activity against human KM12 cells assessed as cell growth promotion at 10^-5 M after 48 hrs by SRB assay relative to control
SW-620 = experiment: Anticancer activity against human SW620 cells assessed as cell growth promotion at 10^-5 M after 48 hrs by SRB assay relative to control
RXF 393 = experiment: Anticancer activity against human RXF393 cells assessed as cell growth promotion at 10^-5 M after 48 hrs by SRB assay relative to control
CAKI-1 = experiment: Anticancer activity against human Caki1 cells assessed as cell growth promotion at 10^-5 M after 48 hrs by SRB assay relative to control
UACC-257 = experiment: Anticancer activity against human UACC257 cells assessed as cell growth promotion at 10^-5 M after 48 hrs by SRB assay relative to control
ACHN = experiment: Anticancer activity against human ACHN cells assessed as cell growth promotion at 10^-5 M after 48 hrs by SRB assay relative to control
786-0 = experiment: Anticancer activity against human 786-0 cells assessed as cell growth promotion at 10^-5 M after 48 hrs by SRB assay relative to control
DU-145 = experiment: Anticancer activity against human DU145 cells assessed as cell growth promotion at 10^-5 M after 48 hrs by SRB assay relative to control
MCF7 = experiment: Anticancer activity against human MCF7 cells assessed as cell growth promotion at 10^-5 M after 48 hrs by SRB assay relative to control
IGROV-1 = experiment: Anticancer activity against human IGROV1 cells assessed as cell growth promotion at 10^-5 M after 48 hrs by SRB assay relative to control
TK-10 = experiment: Anticancer activity against human TK10 cells assessed as cell growth promotion at 10^-5 M after 48 hrs by SRB assay relative to control
SN12C = experiment: Anticancer activity against human SN12C cells assessed as cell growth promotion at 10^-5 M after 48 hrs by SRB assay relative to control
SF-295 = experiment: Anticancer activity against human SF295 cells assessed as cell growth promotion at 10^-5 M after 48 hrs by SRB assay relative to control

## O=C(Nc1ccccc1C(=O)Nc1ccc(/C=C/c2ccc(O)cc2)cc1)c1ccccc1
U-251
  Activity: 103%
OVCAR-5
  Activity: 96.06%
OVCAR-3
  Activity: 89.47%
PC-3
  Activity: 61.81%
HCC 2998
  Activity: 94.19%
NCI-H23
  Activity: 91.38%
NCI/ADR-RES
  Activity: 71.73%
SR
  Activity: 94.97%
SK-OV-3
  Activity: 92.69%
[1]
  Activity: 104%
SK-MEL-5
  Activity: 76.71%
COLO 205
  Activity: 101%
SK-MEL-28
  Activity: 103%
HT-29
  Activity: 97.64%
SF-268
  Activity: 69.03%
EKVX
  Activity: 85.24%
MDA-MB-435
  Activity: 86.41%
HL-60(TB)
  Activity: 50.34%
MOLT-4
  Activity: 44.21%
UACC-62
  Activity: 40.16%
T47D
  Activity: 66.17%
LOX IMVI
  Activity: 69.03%
SF-539
  Activity: 81.74%
[2]
  Activity: 53.22%
A498
  Activity: 85.08%
HCT-15
  Activity: 57.75%
KM12
  Activity: 67.28%
SW-620
  Activity: 101%
RXF 393
  Activity: 97.37%
CAKI-1
  Activity: 70.25%
UACC-257
  Activity: 94.49%
ACHN
  Activity: 58.96%
786-0
  Activity: 81.43%
DU-145
  Activity: 100%
MCF7
  Activity: 77.81%
IGROV-1
  Activity: 85.6%
TK-10
  Activity: 100%
SN12C
  Activity: 80.93%
SF-295
  Activity: 97.53%
